The target in data set [1] is T1, DNA excision repair protein ERCC-1/DNA repair endonuclease XPF (Homo sapiens, UniProt P07992+Q92889).
T1 sequence (P07992 whole entry): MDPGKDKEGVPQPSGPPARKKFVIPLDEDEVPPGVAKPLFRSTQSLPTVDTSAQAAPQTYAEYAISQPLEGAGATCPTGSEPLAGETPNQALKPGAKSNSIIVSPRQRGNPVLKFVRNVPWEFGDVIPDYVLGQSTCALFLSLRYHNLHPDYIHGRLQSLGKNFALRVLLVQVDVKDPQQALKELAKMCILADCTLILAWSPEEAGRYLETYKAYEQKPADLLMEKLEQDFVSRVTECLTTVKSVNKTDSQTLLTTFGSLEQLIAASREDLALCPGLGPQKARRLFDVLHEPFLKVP
T1 sequence (Q92889 whole entry): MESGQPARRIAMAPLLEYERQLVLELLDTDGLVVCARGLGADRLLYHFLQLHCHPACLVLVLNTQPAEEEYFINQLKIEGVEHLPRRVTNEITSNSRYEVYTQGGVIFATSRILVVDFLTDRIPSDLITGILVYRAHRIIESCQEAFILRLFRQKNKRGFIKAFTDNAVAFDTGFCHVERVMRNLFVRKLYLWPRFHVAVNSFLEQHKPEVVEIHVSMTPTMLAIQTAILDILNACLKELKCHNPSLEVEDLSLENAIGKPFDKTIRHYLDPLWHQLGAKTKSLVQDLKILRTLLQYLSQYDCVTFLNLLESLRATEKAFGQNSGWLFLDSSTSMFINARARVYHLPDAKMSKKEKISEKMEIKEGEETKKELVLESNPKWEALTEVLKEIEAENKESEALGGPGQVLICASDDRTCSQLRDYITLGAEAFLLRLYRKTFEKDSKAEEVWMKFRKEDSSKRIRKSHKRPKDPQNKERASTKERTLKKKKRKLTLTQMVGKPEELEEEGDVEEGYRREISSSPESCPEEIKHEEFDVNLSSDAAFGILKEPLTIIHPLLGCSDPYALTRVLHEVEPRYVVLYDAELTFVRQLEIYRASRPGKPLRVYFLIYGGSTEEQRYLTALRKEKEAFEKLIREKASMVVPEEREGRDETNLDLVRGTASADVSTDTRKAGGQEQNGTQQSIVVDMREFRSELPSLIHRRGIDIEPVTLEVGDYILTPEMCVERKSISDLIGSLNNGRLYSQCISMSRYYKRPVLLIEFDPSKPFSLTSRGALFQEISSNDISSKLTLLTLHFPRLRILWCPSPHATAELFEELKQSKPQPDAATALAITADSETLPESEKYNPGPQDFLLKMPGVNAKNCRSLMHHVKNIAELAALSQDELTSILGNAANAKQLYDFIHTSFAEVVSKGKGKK
As to the kind of experiment: Inhibition of ERCC1-XPF (unknown origin) by high-throughput fluorescence based in-vitro endonuclease assay. It is filed as protein-complex assay.

Data set [2] concerns the target Flap endonuclease 1 (Homo sapiens, UniProt P39748). Description: Inhibition of FEN1 (unknown origin).
Data set [3] deals with T2, Deoxyribonuclease-1 (Homo sapiens, UniProt P24855).
T2 sequence (P24855 whole entry): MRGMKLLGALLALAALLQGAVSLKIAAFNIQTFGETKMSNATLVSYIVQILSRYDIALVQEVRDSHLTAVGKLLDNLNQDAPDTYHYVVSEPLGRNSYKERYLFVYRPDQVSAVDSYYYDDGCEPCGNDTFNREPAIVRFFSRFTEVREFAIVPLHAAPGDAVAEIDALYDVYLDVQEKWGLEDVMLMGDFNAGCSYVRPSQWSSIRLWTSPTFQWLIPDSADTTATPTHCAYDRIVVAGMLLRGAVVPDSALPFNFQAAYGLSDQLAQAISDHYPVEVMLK
Description: Inhibition of DNAse1 (unknown origin).

Data set [4] can be described thus: Lipophilicity, log D of the compound. It is filed as physicochemical. The settings on record: octanol/water.
In data set [5] the target is T1, DNA excision repair protein ERCC-1/DNA repair endonuclease XPF. As to the kind of experiment: Binding affinity to ERCC1-XPF (unknown origin) by SPR assay. It counts as protein-complex assay.
Data set [6] in a line: Apparent permeability by PAMPA method. It counts as physicochemical.
The nature of data set [7]: Half life in mouse liver microsomes. It counts as ADME.
Data set [8] concerns HepG2. As to the kind of experiment: Cytotoxicity against human HepG2 cells. It is filed as cell-based. Put shortly:
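Hep-G2 cells exposed to compound at concentrations up to 10 μM; toxicity assessed.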

Data set [9] can be described thus: Half life in human liver microsomes. It is filed as ADME.

The structures appear in SMILES notation. Some results are limits rather than exact numbers.

Chain of Flap endonuclease 1 (P39748 whole entry): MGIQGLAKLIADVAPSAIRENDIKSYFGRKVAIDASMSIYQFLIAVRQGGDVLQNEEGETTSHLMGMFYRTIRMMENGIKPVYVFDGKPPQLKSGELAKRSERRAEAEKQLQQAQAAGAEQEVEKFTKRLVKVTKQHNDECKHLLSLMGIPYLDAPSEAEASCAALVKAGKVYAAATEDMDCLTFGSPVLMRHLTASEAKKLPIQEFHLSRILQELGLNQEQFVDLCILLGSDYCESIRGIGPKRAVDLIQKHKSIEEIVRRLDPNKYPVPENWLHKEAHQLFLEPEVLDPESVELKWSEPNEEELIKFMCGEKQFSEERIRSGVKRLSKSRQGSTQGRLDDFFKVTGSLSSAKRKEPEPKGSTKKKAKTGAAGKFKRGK

On to `O=c1[nH]ccc(-c2ccc(F)cc2)c1O`, for which the IC50 in data set [1] was more than 100 µM.
As for `N#Cc1cccc(CC(=O)NCc2ccc(O)c(O)c2)c1`, the IC50 in [1] worked out at 4 µM.
Turning to `Cc1cccc(NCC(=O)N/N=C/c2cc(Br)c(O)c(O)c2Br)c1`, the IC50 was 33 µM in data set [1], more than 100 µM in [2] and more than 100 µM in data set [3].
For `O=C(Cc1ccc(Cl)cc1)NCc1ccc(O)c(O)c1`, the IC50 is 1 µM in data set [1], more than 100 µM in [2] and more than 100 µM in data set [3].
For the molecule `O=C(Cc1ccc(O)c(O)c1)NCc1ccc(Cl)cc1Cl`, the IC50 in [1] is 0.74 µM; in data set [2], more than 100 µM; in data set [3], more than 100 µM.
For `O=C(CNc1ccccc1)NCCc1ccc(O)c(O)c1`, the IC50 in data set [1] is 15.2 µM; in data set [2], more than 100 µM; in data set [3], more than 100 µM.
Consider `O=c1[nH]cc(-c2cccc(-n3cccn3)c2)cc1O`, for which the IC50 in data set [1] was 5.2 µM; in data set [2] it was more than 100 µM; in data set [3] it was more than 100 µM.
Consider `O=C(Cc1ccccc1)NCc1ccc(O)c(O)c1`, for which the values for the IC50 in data set [1], in [2] and in [3] were 13.3 µM, more than 100 µM and more than 100 µM, respectively.
In data set [1], `COc1ccc(CC(=O)NCc2ccc(O)c(O)c2)cc1` showed an IC50 of 2.6 µM.
Regarding `CC(C)C(=O)NCc1ccc(O)c(O)c1`, the IC50 in data set [1] is 24 µM. Against the preceding molecule, the IC50 is about 9.2-fold higher.
With `O=c1[nH]cc(-c2ccc(F)c(Cl)c2)cc1O`, the 50% inhibitory concentration (IC50) is 13.1 µM in data set [1], more than 100 µM in data set [2] and more than 100 µM in data set [3].
Regarding `O=C(NCc1ccc(O)c(O)c1)Nc1ccc(Cl)cc1`, the IC50 in data set [1] was 4.8 µM; in data set [2], more than 100 µM; in [3], more than 100 µM.
With `O=C(CNc1ccccc1)NCc1ccc(O)c(O)c1`, the 50% inhibitory concentration (IC50) in data set [1] is 0.9 µM; in data set [2], more than 100 µM; in [3] it was more than 100 µM.
Consider `O=C(NCc1ccc(O)c(O)c1)C1CCN(Cc2ccc(F)cc2)CC1`, for which the IC50 in [1] was 5.8 µM; in data set [2] it was more than 100 µM; in data set [3], more than 100 µM.
Regarding `CC(=O)Nc1ccc(-c2c[nH]c(=O)c(O)c2)cc1`, the IC50 is 13.5 µM in [1], more than 100 µM in [2] and more than 100 µM in data set [3].
Turning to `O=C(CC1CCCCC1)NCc1ccc(O)c(O)c1`, the values for the IC50 in data set [1], in [2] and in [3] were 1.4 µM, more than 100 µM and more than 100 µM, respectively.
`O=C1N(Cc2ccc(Cl)cc2)CCN1Cc1ccc(O)c(O)c1`: the IC50 is 4.1 µM in data set [1], more than 100 µM in [2] and more than 100 µM in data set [3].
For `O=C(CNc1ccccc1)Nc1ccc(O)c(O)c1`, the IC50 is 1.6 µM in data set [1], more than 100 µM in [2] and more than 100 µM in [3].
`O=c1[nH]c(-c2ccc(F)cc2)ccc1O` registered an IC50 in [1] of 55.2 µM.
The same measure, in the same setting: next, `O=C(Cc1ccc(Cl)cc1Cl)NCc1c[nH]c(=O)c(O)c1`: 100 µM.
Take `O=C(Cc1ccc(Cl)cc1Cl)NCc1ccc(O)c(O)c1Cl`: the IC50 in data set [1] was 1.6 µM; in [2], more than 100 µM; in data set [3], more than 100 µM.
`O=S(=O)(Cc1ccc(Cl)cc1Cl)NCc1ccc(O)c(O)c1`: the IC50 in data set [1] is 2.9 µM; in [2], more than 100 µM; in data set [3], more than 100 µM.
Turning to `O=C(Cc1ccc(Cl)cc1Cl)N1CCc2cc(O)c(O)cc2C1`, the figures for the IC50 in [1], in [2] and in data set [3] were 1 µM, more than 100 µM and more than 100 µM, respectively.
As for `CC(C(=O)NCc1ccc(O)c(O)c1)c1ccccc1` (stereo unspecified), the figures for the IC50 in data set [1] and in data set [2] were 1.8 µM and more than 100 µM, respectively.
For `O=C(NCc1ccc(O)c(O)c1)c1ccccc1`, the IC50 in data set [1] was 24.5 µM; in [2] it was more than 100 µM; in data set [3], more than 100 µM.
Regarding `O=C(Cc1ccccc1Cl)NCc1ccc(O)c(O)c1`, the IC50 was 0.8 µM in data set [1], more than 100 µM in data set [2] and more than 100 µM in data set [3].
In the case of `Cn1ncc2ccc(-c3c[nH]c(=O)c(O)c3)cc21`, the half-inhibitory concentration (IC50) was 14.6 µM in [1], more than 100 µM in [2] and more than 100 µM in data set [3].
On to `O=c1[nH]cc(-c2ccc(F)cc2)cc1O`, for which the logD in data set [4] came out at 2. In addition, the IC50 in data set [1] is 8.7 µM; in [2], more than 100 µM; in [3] it was more than 100 µM. In addition, the equilibrium dissociation constant (Kd) in data set [5] is 3.5 µM. In [6], the Papp came to 4.4 ×10⁻⁶ cm/s. Further, the half-life in data set [7] and in [9] was more than 6.67 h in each case. In [8], the Activity was more than 10 µM.
For `O=C(NCc1ccc(O)c(O)c1)C1CCCC1`, the results for the IC50 in data set [1], in data set [2] and in data set [3] were 24.6 µM, more than 100 µM and more than 100 µM, respectively.
Molecule `O=c1[nH]cc(Br)cc1O` registered an IC50 in data set [1] of 24 µM. This counts as double-digit micromolar.
Consider `O=C(CCc1ccccc1)NCc1ccc(O)c(O)c1`, for which the IC50 in data set [1] is 7.3 µM; in [2] it was more than 100 µM; in [3], more than 100 µM.
`O=C(COc1ccccc1)NCc1ccc(O)c(O)c1`: the results for the IC50 in [1], in [2] and in [3] were 12.1 µM, more than 100 µM and more than 100 µM, respectively.
As for `Oc1ccc(-c2nc(Cc3ccc(Cl)cc3)no2)cc1O`, the figures for the IC50 in data set [1], in [2] and in [3] were 7.8 µM, more than 100 µM and more than 100 µM, respectively.
`O=C(CNc1ccccc1)N/N=C/c1ccc(O)c(O)c1`: the figures for the IC50 in [1], in data set [2] and in [3] were 2 µM, more than 100 µM and more than 100 µM, respectively.
`Oc1ccc(Cc2nc(-c3ccc(Cl)cc3)no2)cc1O`: the values for the IC50 in data set [1], in [2] and in data set [3] were 12.2 µM, more than 100 µM and more than 100 µM, respectively.
As to `O=C(Cc1cccnc1)NCc1ccc(O)c(O)c1`, in data set [1], half-maximal inhibition (IC50) was put at 25.6 µM. This lies in the double-digit micromolar range.
`O=C(NCc1ccc(O)c(O)c1)C1(c2ccccc2)CCCCC1`: the results for the IC50 in data set [1] and in [2] were 1.6 µM and more than 100 µM, respectively.
For `CN(Cc1ccc(O)c(O)c1)C(=O)Cc1ccc(Cl)cc1Cl`, the results for the 50% inhibitory concentration (IC50) in data set [1], in data set [2] and in [3] were 0.8 µM, more than 100 µM and more than 100 µM, respectively.
Molecule `Cn1cc(-c2ccc(F)cc2)cc(O)c1=O` showed an IC50 in data set [1] of more than 100 µM.
`O=C(Cc1ccc(N2CCOCC2)cc1)NCc1ccc(O)c(O)c1`: the IC50 is 7.9 µM in [1], more than 100 µM in data set [2] and more than 100 µM in data set [3].
Take `CC(=O)N1CCN(CC(=O)NCc2ccc(O)c(O)c2)CC1`: the IC50 in data set [1] and in data set [3] was more than 100 µM each time.
As for `O=C(Cc1ccc(Cl)cc1Cl)NCc1cc(O)c(O)cc1F`, the concentration for half-maximal inhibition (IC50) in [1] is 1.1 µM; in data set [2], more than 100 µM; in data set [3] it was more than 100 µM.

The values are drawn from ChEMBL document CHEMBL3616382, “Catechols and 3-hydroxypyridones as inhibitors of the DNA repair complex ERCC1-XPF” (Bioorg Med Chem Lett, 2015).
